Test results taken from ChEMBL document CHEMBL3576820, “Discovery of benzimidazole oxazolidinediones as novel and selective nonsteroidal mineralocorticoid receptor antagonists” (ACS Med Chem Lett, 2015).
The source made the active and inactive calls. The rule behind the calls is not given here.

Experiments:
[1] = molecular target: T1, Androgen receptor (Homo sapiens, UniProt P10275); assay: Antagonist activity at human androgen receptor expressed in CHOK1 cells assessed as inhibition of D(-)-norgestrel-induced protein interaction with steroid receptor co-activator peptide after 24 hrs by beta-galactosidase reporter gene assay; assay type: cell-based, CHO-K1
T1 sequence (P10275 whole entry): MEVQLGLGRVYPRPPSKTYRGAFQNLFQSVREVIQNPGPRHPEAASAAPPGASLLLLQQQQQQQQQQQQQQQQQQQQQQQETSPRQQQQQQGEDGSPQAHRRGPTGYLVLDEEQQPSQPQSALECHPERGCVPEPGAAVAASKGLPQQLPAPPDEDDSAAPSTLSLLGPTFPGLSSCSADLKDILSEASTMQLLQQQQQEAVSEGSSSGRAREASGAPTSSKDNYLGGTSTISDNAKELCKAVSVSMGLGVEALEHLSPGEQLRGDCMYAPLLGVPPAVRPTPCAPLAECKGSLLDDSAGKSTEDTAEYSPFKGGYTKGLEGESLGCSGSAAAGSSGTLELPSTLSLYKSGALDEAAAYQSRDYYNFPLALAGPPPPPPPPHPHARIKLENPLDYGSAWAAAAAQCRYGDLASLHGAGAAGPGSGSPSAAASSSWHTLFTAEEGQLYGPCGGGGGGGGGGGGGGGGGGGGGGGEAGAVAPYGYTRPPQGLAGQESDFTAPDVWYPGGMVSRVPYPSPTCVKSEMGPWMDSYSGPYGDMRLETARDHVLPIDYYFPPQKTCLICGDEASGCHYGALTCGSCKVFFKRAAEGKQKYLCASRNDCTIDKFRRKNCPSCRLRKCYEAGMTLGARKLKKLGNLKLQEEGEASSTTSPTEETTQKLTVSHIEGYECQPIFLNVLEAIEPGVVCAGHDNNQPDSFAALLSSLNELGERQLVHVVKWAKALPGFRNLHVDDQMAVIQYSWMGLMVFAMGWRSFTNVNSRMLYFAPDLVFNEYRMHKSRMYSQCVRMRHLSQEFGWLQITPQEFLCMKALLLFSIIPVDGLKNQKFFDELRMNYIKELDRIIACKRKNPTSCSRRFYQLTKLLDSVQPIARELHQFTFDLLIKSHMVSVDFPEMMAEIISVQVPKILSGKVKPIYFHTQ

[2] = molecular target: T2, Progesterone receptor (Homo sapiens) (UniProt P06401); assay: Agonist activity at human progesterone receptor beta by cell-based assay
T2 sequence (whole entry): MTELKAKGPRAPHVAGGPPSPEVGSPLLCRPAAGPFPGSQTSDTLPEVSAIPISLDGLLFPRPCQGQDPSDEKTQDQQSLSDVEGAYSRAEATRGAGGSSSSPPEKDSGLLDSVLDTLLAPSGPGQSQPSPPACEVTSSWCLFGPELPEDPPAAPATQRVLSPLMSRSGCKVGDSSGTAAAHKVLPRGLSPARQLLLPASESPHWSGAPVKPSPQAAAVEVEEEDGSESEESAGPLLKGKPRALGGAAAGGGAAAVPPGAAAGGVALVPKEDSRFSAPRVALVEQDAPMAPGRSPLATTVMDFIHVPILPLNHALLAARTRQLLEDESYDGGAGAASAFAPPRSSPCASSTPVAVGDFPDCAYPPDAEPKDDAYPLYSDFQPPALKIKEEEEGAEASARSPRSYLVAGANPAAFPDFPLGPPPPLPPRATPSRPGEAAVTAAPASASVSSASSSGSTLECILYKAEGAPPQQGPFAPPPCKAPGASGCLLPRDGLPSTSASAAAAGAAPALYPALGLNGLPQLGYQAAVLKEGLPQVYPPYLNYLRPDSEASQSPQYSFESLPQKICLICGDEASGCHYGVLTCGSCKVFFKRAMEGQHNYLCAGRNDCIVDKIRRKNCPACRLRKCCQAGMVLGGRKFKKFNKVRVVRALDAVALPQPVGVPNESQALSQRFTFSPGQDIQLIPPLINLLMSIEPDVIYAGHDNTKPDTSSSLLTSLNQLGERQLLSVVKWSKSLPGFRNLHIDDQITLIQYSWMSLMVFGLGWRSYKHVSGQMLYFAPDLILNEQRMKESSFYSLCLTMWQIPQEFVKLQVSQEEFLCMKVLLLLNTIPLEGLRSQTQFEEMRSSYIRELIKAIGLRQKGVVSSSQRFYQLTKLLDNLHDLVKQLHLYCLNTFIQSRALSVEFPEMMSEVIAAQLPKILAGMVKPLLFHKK

[3] = system: Rattus norvegicus; assay: Dose normalized AUC in Wistar han rat at 2 mg/kg, po; assay type: ADME, organism-based; conditions: in vivo
Summary of the method: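 Wistar Han rats. IV dose 1 mg/kg in DMSO/PEG200/water (10:60:30), n=2. Oral dose 2 mg/kg in imwitor/tween (1:1) by gavage, n=3. Values are averages. Derived: F%, plasma clearance, Vdss, terminal half-life and oral AUC normalized to dose.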

[4] = molecular target: T3, Mineralocorticoid receptor (Homo sapiens) (UniProt P08235); assay: Agonist activity at human mineralocorticoid receptor by cell-based assay
T3 sequence (whole entry): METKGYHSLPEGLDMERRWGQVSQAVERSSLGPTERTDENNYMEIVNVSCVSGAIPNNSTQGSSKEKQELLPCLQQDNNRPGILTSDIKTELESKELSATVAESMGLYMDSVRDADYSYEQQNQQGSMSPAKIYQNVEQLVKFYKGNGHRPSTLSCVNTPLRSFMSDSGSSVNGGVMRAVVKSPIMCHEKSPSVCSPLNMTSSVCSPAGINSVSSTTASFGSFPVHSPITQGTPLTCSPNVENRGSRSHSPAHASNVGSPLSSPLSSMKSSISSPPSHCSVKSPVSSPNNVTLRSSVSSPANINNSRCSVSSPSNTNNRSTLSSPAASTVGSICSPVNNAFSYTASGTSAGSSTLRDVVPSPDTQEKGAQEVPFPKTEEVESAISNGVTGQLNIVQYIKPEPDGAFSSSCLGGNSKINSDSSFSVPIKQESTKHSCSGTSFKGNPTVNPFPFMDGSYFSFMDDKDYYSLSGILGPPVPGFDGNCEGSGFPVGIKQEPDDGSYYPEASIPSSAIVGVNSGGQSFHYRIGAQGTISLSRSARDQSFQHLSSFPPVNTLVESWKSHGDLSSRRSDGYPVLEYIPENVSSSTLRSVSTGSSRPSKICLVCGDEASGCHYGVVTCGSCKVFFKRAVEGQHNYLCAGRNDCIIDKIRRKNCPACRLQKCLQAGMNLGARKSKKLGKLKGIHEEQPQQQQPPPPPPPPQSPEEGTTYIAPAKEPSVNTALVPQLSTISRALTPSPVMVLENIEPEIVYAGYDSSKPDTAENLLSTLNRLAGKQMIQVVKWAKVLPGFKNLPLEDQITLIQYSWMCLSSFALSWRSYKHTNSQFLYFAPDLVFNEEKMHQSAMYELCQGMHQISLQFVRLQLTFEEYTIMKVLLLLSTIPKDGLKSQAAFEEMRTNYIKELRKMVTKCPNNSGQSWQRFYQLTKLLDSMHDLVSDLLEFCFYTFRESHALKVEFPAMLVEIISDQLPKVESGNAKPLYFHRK

[5] = Metabolic stability in rat liver microsomes assessed as compound remaining at 1 uM after 0.5 hrs; assay type: ADME; conditions: read-out: Stability

C[C@H](c1ccc(F)cc1)N1C(=O)O[C@](Cc2ccccc2)(c2nc3cc(-c4cccnc4)ccc3[nH]2)C1=O
IC50 [1]: 3.7 µM | Activity [2]: inactive | AUC/dose [3]: 0.046 µM·kg·h/mg | Activity [4]: inactive | remaining at 0.5 h, 1 µM [5]: 45%

C[C@H](c1ccc(F)cc1)N1C(=O)O[C@](Cc2ccccc2)(c2nc3cc(NS(C)(=O)=O)ccc3[nH]2)C1=O
IC50 [1]: 13 µM | Activity [2]: inactive | AUC/dose [3]: 0.067 µM·kg·h/mg | Activity [4]: inactive | remaining at 0.5 h, 1 µM [5]: 80%

C[C@H](c1ccc(F)cc1)N1C(=O)O[C@](Cc2ccccc2)(c2nc3cc(-c4cc[nH]n4)ccc3[nH]2)C1=O
IC50 [1]: 3.1 µM | Activity [2]: inactive | AUC/dose [3]: 0.49 µM·kg·h/mg | Activity [4]: inactive | remaining at 0.5 h, 1 µM [5]: 62%

C[C@H](c1ccc(F)cc1)N1C(=O)O[C@](Cc2ccccc2)(c2nc3cc(N4CCOCC4)ccc3[nH]2)C1=O
IC50 [1]: 7.7 µM | Activity [2]: inactive | AUC/dose [3]: 0.07 µM·kg·h/mg | Activity [4]: inactive | remaining at 0.5 h, 1 µM [5]: 92%

C[C@H](c1ccc(F)cc1)N1C(=O)O[C@](Cc2ccccc2)(c2nc3cc(Cl)ccc3[nH]2)C1=O
IC50 [1]: 3.1 µM | Activity [2]: inactive | AUC/dose [3]: 0.11 µM·kg·h/mg | Activity [4]: inactive | remaining at 0.5 h, 1 µM [5]: 14%

Cc1nocc1-c1ccc2[nH]c([C@@]3(Cc4ccccc4)OC(=O)N([C@H](C)c4ccc(F)cc4)C3=O)nc2c1
IC50 [1]: 3.4 µM | Activity [2]: inactive | AUC/dose [3]: 0.79 µM·kg·h/mg | Activity [4]: inactive | remaining at 0.5 h, 1 µM [5]: 54%

C[C@H](c1ccc(F)cc1)N1C(=O)O[C@](Cc2ccccc2)(c2nc3c(NS(C)(=O)=O)cccc3[nH]2)C1=O
IC50 [1]: 11 µM | Activity [2]: inactive | AUC/dose [3]: 0.085 µM·kg·h/mg | Activity [4]: inactive | remaining at 0.5 h, 1 µM [5]: 44%

C[C@H](c1ccc(F)cc1)N1C(=O)O[C@](Cc2ccccc2)(c2nc3cc(C(F)(F)F)ccc3[nH]2)C1=O
IC50 [1]: 3 µM | Activity [2]: inactive | AUC/dose [3]: 0.33 µM·kg·h/mg | Activity [4]: inactive | remaining at 0.5 h, 1 µM [5]: 41%
